HCV core dimer: blocks dimerization of HCV core protein. inhibition, % at 5 µM. TR-FRET GST/Flag-core106 dimerization, 1536-well. AID 1899. hit rate 0.33% among 300,000;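 active = inhibition above the mean of all tested compounds plus 3 SD, set per screening campaign, cut at about 45% in these data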
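Assay system – GST-tagged and Flag-tagged HCV core protein residues 1-106 · Quantity – core106 proteins, GST 13.5 nM and Flag 17 nM · Benchmarks – unlabelled core106 and no-GST-core106 wells · Read-out basis – percent inhibition of core106 dimerization signal · Detection – time-resolved FRET, ex 340 nm, em 617 and 671 nm · Schedule – 4 h at 22.5 °C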
IMP-1 inhibitor: inhibitors of Pseudomonas aeruginosa IMP-1 metallo-beta-lactamase; inhibition, % at 5.6 µM; hit rate 0.45% among 290,000; purified IMP-1, nitrocefin hydrolysis, epi-absorbance fluorescence;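 active = inhibition above the mean plus 3 SD of all compounds in the same screening run, cut at about 4.5% in these data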;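 note: 0% = IMP-1 with DMSO and 100% = DMSO wells lacking enzyme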
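System: purified IMP-1; amount: IMP-1 0.2 nM before substrate addition; compound: single dose, 5.6 µM; times: 25 °C, 15 min preincubation, 25 min reaction; signal: Epi-absorbance via hydrolysed-nitrocefin quenching of white-plate fluorescence, 480/530 nm, EDTA stop; benchmarks: DMSO with and without IMP-1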
VIM-2 inh: blocks Pseudomonas aeruginosa VIM-2 metallo-beta-lactamase; inhibition, % at 5.6 µM; AID 1527; purified VIM-2, nitrocefin hydrolysis, epi-absorbance fluorescence; hit rate 0.89% among 290,000;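 active = inhibition above the mean of all tested compounds plus 3 SD, cutoff set per screening run, cut at about 7.5% in these data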;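 note: red hydrolysis product quenches plate fluorescence so inhibitors raise well fluorescence; 0% = enzyme with DMSO and 100% = DMSO without enzyme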
NadD block: blocks S. aureus nicotinate mononucleotide adenylyltransferase; hit rate 0.78% among 360,000; inhibition, % at 20 µM; purified NadD enzyme, colorimetric absorbance read-out; in the data active = inhibition above about 26%
The depositor's hits bear a star. Compounds with a hit are over-represented: about 1.9% of the library has one in this group of screens.

Results for CCOC(CNC(=O)c1cccn2c(=O)c3c(C)c(C)sc3nc12)OCC ?
HCV core dimer: -1.0; IMP-1 inhibitor: -2.2; VIM-2 inh: 10.2*; NadD block: -7.0

How did Cc1c(CC(=O)O)c(=O)oc2c(C)c(OCc3ccccc3)ccc12 do in these assays?
IMP-1 inhibitor: -1.0; VIM-2 inh: -0.1; NadD block: -5.8

What do the screens show for `CC(C)(C)c1ccc(C(=O)NCCC(=O)Nc2ccc3c(c2)OCCO3)cc1`?
NadD block: -3.6

Results for COc1ccccc1CNC(=O)CN1C(=O)COc2ccc(S(=O)(=O)N3CCCCC3)cc21 ?
HCV core dimer: 2.5; IMP-1 inhibitor: -2.3; VIM-2 inh: 2.9; NadD block: 1.9

What do the screens show for `CC(=O)NN1C(=O)c2ccc(Oc3cccc([N+](=O)[O-])c3)cc2C1=O`?
HCV core dimer: 0.7; IMP-1 inhibitor: 6.0*; VIM-2 inh: 6.4; NadD block: 9.2

What do the screens show for `CC1(C)S[C@@H]2[C@H](NC(=O)COc3ccccc3)C(=O)N2C1C(=O)OCC1CCCCC1` (stereo partly drawn)?
HCV core dimer: 7.3; NadD block: 2.6

How did CCc1cccc(NC(=O)[C@@H]2CCCN2C2=NS(=O)(=O)c3ccccc32)c1 do in these assays?
NadD block: -2.1

What do the screens show for `O=C(O)CC(NC(=O)Cc1ccc([N+](=O)[O-])cc1)c1ccc2c(c1)OCO2` (stereo not drawn)?
HCV core dimer: -0.2; IMP-1 inhibitor: -2.6; VIM-2 inh: -2.5; NadD block: -4.9

Results for COCc1c(Br)c(C)nc(OCC(=O)N/N=C/c2cc(C)n(-c3ccc([N+](=O)[O-])cc3)c2C)c1C#N ?
HCV core dimer: 48.3*; IMP-1 inhibitor: -3.8; VIM-2 inh: -2.5; NadD block: 19.6

What do the screens show for `COc1ccc(C2CC(c3ccccc3)=NN2c2ccc(/C=N/NC(=O)c3ccncc3)cc2)cc1` (stereo not drawn)?
HCV core dimer: 47.7*; IMP-1 inhibitor: -3.3; VIM-2 inh: -3.8; NadD block: -5.6

How did O=c1cc(-c2ccccc2)oc2cc(OCc3ccccc3)cc(O)c12 do in these assays?
HCV core dimer: 3.2; IMP-1 inhibitor: -2.3; VIM-2 inh: -3.4; NadD block: -1.2

Results for O=C(NCc1ccco1)C1Cc2ccccc2CN1S(=O)(=O)c1ccccc1F (stereo not drawn) ?
HCV core dimer: 55.1*; IMP-1 inhibitor: -3.3; VIM-2 inh: -2.9; NadD block: 12.0

How did Oc1c(Br)cc(Br)cc1/C=N/n1c(-c2ccccc2)n[nH]c1=S do in these assays?
HCV core dimer: -10.6; IMP-1 inhibitor: 22.1*; VIM-2 inh: -0.7; NadD block: 13.8

How did O=C1CC(N2C(=O)/C(=C/C=C/c3ccccc3)SC2=S)C(=O)N1c1ccccc1 (stereo not drawn) do in these assays?
HCV core dimer: 50.6*; IMP-1 inhibitor: 0.6; VIM-2 inh: -0.2; NadD block: 27.3

How did CCOc1ccc(C(=O)Nc2ccc(N3CCN(C)CC3)cc2)cc1 do in these assays?
HCV core dimer: 3.8; IMP-1 inhibitor: -2.1; VIM-2 inh: 10.7*; NadD block: -7.2

What do the screens show for `O=C(CSc1nnc(C2CC2)n1Cc1ccccc1)c1ccc(S(=O)(=O)N2CCOCC2)cc1`?
HCV core dimer: 0.1; IMP-1 inhibitor: -2.8; VIM-2 inh: 22.7*; NadD block: 6.4

How did Cc1cccc(-n2c(C)cc(/C=C3\C(=N)N4N=C(CC(C)C)SC4=NC3=O)c2C)c1 do in these assays?
HCV core dimer: 14.4; IMP-1 inhibitor: -3.2; VIM-2 inh: -1.9; NadD block: 26.4

What do the screens show for `COc1cc(OC)cc(-c2n[nH]c(=S)n2-c2ccc3c(c2)OCO3)c1`?
HCV core dimer: -7.6; IMP-1 inhibitor: -0.3; VIM-2 inh: 8.7*; NadD block: -0.9

What do the screens show for `O=C(O)C(=O)Cc1c[nH]c2ccccc12`?
HCV core dimer: -2.4; IMP-1 inhibitor: 4.5*; VIM-2 inh: -1.4; NadD block: 6.7

Results for O=C(Cc1cccs1)Nc1ccc(S(=O)(=O)N2CCCCC2)cc1 ?
HCV core dimer: 72.0*; IMP-1 inhibitor: -1.4; VIM-2 inh: -2.4; NadD block: 3.8

How did CC(=O)Nc1ccc(NC(=O)CSc2nc3nc(-c4cccs4)cc(C(F)(F)F)c3c(=O)[nH]2)cc1 do in these assays?
HCV core dimer: 13.0; IMP-1 inhibitor: -3.0; VIM-2 inh: -1.5; NadD block: 13.5

How did COc1ccc(NC(=O)CSc2nc3ccc(Nc4nc(N5CCOCC5)nc(N5CCOCC5)n4)cc3s2)cc1 do in these assays?
HCV core dimer: 4.9; IMP-1 inhibitor: 0.0; VIM-2 inh: -2.2; NadD block: 11.9

What do the screens show for `Cc1c(NC(=O)COC(=O)c2ccccc2Cl)c(=O)n(-c2ccccc2)n1C`?
HCV core dimer: -0.1; IMP-1 inhibitor: -3.0; VIM-2 inh: -1.8; NadD block: 0.1

What do the screens show for `CCOC(=O)Cc1nnc(NC(=O)CSc2ccc(C)cc2)s1`?
HCV core dimer: -0.4; IMP-1 inhibitor: -1.9; VIM-2 inh: -0.1; NadD block: 1.6

How did CCn1c(N2CCN(S(=O)(=O)c3ccc(OC)cc3)CC2)nc2ccccc21 do in these assays?
HCV core dimer: 7.7; IMP-1 inhibitor: -3.7; VIM-2 inh: -0.4; NadD block: -1.5

Results for COc1cccc(C(=O)N(C)CC2CCN(CCc3cccc(C(F)(F)F)c3)CC2)c1 ?
HCV core dimer: 3.9; IMP-1 inhibitor: -1.3; VIM-2 inh: -1.0; NadD block: -1.5

Results for COc1cc2c(cc1OC)CC(=O)NC=C2 ?
HCV core dimer: -1.1; IMP-1 inhibitor: -0.9; VIM-2 inh: 1.4; NadD block: -3.1

How did Cc1sc2ncnc(NCC(c3ccco3)N3CCCC3)c2c1C (stereo not drawn) do in these assays?
HCV core dimer: 0.9; IMP-1 inhibitor: -0.6; VIM-2 inh: 10.6*; NadD block: -4.2

What do the screens show for `Cc1ccc([N+](=O)[O-])cc1NC(=O)Cc1cccs1`?
HCV core dimer: 54.1*; IMP-1 inhibitor: 0.2; VIM-2 inh: -2.9; NadD block: 4.0

How did COc1ccc(OC)c(N2C(=O)[C@@H]3C(c4ccccc4Cl)=NO[C@@H]3C2=O)c1 do in these assays?
HCV core dimer: 76.5*; IMP-1 inhibitor: -1.9; VIM-2 inh: -0.2; NadD block: -3.9

What do the screens show for `COc1cccc(C(=O)NC2CC(C)(C)NC(C)(C)C2)c1OC`?
HCV core dimer: 2.2; IMP-1 inhibitor: 15.7*; VIM-2 inh: -1.6; NadD block: 0.6

What do the screens show for `COc1ccc2c(c1)CCC1=C2NC(=S)NC1c1ccc(N(C)C)cc1` (stereo not drawn)?
HCV core dimer: 18.0; IMP-1 inhibitor: -3.0; VIM-2 inh: -5.8; NadD block: 21.3

How did O=C(O)C1C2C=CC(C2)C1C(=O)NCCCN1CCCC1=O (stereo not drawn) do in these assays?
HCV core dimer: -0.6; IMP-1 inhibitor: 11.8*; VIM-2 inh: 0.9; NadD block: -5.5

What do the screens show for `COc1ccc(-c2n[nH]c(=S)n2Cc2ccccc2)cc1`?
HCV core dimer: 9.4; IMP-1 inhibitor: -2.2; VIM-2 inh: 9.2*; NadD block: -3.9

What do the screens show for `CC(=O)c1ccccc1C(=O)N1CCCC(N2CCN(Cc3ccc4c(c3)OCO4)CC2)C1` (stereo not drawn)?
HCV core dimer: -1.1; IMP-1 inhibitor: -0.5; VIM-2 inh: -1.1; NadD block: 1.6

Results for NC(CCCCCP(=O)(c1ccccc1)c1ccccc1)C(=O)O (stereo not drawn) ?
HCV core dimer: -30.3; IMP-1 inhibitor: 28.4*; VIM-2 inh: 4.2
